The text below walks through data of publication PMC2688716 (European neuropsychopharmacology : the journal of the …, 2008).

Counter-ions that a name gives are not always drawn.

Data set [1] concerns the target Calcium, type N ion channel (Rattus norvegicus, UniProt Q02294). Put plainly: Radioligand binding, calcium channel type N. Conditions: 0.01 nM [125I]ω-conotoxin GVIA; nonspecific 0.1 μM ω-conotoxin GVIA; rat cerebral cortex; by NOVASCREEN; >10,000 = less than 30% displacement.
The test system of data set [2] is male, Swiss Webster mice. Description: Dopamine assay, striatum. The data set is classed as in vivo, mouse. Conditions: AC927 10 mg/kg pretreatment + methamphetamine 5 mg/kg; Tukey q=5.58, P < 0.01.
The test system of data set [3] is male, Swiss Webster mice. Put plainly: Core body temperature measurements. Type of data set: in vivo, mouse. The note with it: AC927 5–20 mg/kg, i.p., 4 times at 2 h intervals; measured 1 h after each injection.
Data set [4] relates to tumor cells. Conditions: through a σ receptor-mediated mechanism; ref Crawford et al., 2002; cited from earlier work.
The target of data set [5] is Melatonin receptor. Description: Radioligand binding, melatonin receptors. The note with it: 70 pM [125I]2-Iodomelatonin; nonspecific 0.1 μM 2-iodomelatonin; chicken brain; by NOVASCREEN; >10,000 = less than 30% displacement. In outline: (§1)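 Run by a contract screening service. Binding was measured in tissue homogenates. Ki was calculated with the Cheng-Prusoff equation from separately determined Kd values and reported as mean ± SEM of replicate assays.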

In data set [6] the target is Muscarinic, peripheral receptor. Description: Radioligand binding, muscarinic peripheral. Conditions: 0.3 nM [3H]QNB; nonspecific 0.1 μM atropine; guinea pig bladder; by NOVASCREEN; >10,000 = less than 30% displacement.
The target of data set [7] is Serotonin transporter (Rattus norvegicus, UniProt P31652). Description: Radioligand binding, serotonin transporter. The note with it: 0.2 nM [3H]paroxetine; nonspecific 1.5 μM imipramine; rat brainstem; 90 min at 25° C; in-house; >10,000 = less than 30% displacement.
Sequence of Serotonin transporter (P31652 whole entry): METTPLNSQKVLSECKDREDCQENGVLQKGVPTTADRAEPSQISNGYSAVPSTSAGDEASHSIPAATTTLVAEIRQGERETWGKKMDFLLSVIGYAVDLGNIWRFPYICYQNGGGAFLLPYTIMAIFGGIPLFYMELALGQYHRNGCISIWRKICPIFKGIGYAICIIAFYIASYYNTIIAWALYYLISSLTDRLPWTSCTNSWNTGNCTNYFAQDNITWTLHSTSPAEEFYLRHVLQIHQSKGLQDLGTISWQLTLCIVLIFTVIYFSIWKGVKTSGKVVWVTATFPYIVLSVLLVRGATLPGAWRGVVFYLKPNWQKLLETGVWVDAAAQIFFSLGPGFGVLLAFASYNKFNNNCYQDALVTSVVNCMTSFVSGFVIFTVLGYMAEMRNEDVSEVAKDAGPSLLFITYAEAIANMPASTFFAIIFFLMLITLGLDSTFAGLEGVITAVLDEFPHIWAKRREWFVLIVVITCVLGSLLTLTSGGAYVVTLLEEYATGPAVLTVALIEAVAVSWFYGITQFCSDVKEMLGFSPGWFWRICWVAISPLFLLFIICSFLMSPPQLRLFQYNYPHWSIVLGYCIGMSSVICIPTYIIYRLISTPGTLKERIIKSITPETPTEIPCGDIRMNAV
The target of data set [8] is Potassium, ATP-sensitive ion channel. Description: Radioligand binding, ATP-sensitive potassium channel. The note with it: 0.2 nM [3H]glibenclamide; nonspecific 0.1 μM glibenclamide; rat cerebral cortex; by NOVASCREEN; >10,000 = less than 30% displacement. In outline: as §1
The conditions of data set [9]: ref Matsumoto and Mack, 2001; Matsumoto et al., 2002, 2003; cited from earlier work.
Data set [10] has as its target Muscarinic, central receptor. Description: Radioligand binding, muscarinic central. Conditions: 0.15 nM [3H]QNB; nonspecific 0.1 μM atropine; rat cerebral cortex; by NOVASCREEN; >10,000 = less than 30% displacement.
In data set [11] the test system is male, Swiss Webster mice. Description: Locomotor activity measurements. The note with it: i.p. The data set is classed as in vivo, mouse.
In data set [12] the test system is male, Swiss Webster mice. Put plainly: Dopamine transporter. The note with it: 4 times at 2 h intervals.
In data set [13] the test system is male, Swiss Webster mice. Put plainly: Dopamine assay, cerebellum. Type of data set: in vivo, mouse. Conditions: AC927 10 mg/kg pretreatment + methamphetamine 5 mg/kg; Tukey q=4.55, P < 0.05.
Data set [14] deals with NG108-15 cells. Put plainly: Cytotoxicity. The data set is classed as cell-based. Conditions: methamphetamine 10–300 μM; 24 h and 48 h; 37° C; P < 0.0001.

Sequence of Calcium, type N ion channel (P54287 whole entry): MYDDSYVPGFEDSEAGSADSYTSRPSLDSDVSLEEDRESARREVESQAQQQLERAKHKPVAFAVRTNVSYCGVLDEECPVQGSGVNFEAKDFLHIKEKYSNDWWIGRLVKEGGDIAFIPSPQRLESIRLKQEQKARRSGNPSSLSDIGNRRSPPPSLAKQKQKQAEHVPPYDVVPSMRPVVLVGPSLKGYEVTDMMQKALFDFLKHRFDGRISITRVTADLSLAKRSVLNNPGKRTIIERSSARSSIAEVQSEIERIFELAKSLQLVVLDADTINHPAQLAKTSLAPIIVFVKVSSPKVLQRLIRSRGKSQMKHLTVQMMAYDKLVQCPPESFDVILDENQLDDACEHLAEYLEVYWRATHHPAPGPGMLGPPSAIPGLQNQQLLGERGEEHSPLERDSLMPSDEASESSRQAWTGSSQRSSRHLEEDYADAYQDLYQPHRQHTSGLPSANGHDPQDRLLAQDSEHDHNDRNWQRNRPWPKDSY
Sequence of Calcium, type N ion channel (P54290 945-1091, further chain): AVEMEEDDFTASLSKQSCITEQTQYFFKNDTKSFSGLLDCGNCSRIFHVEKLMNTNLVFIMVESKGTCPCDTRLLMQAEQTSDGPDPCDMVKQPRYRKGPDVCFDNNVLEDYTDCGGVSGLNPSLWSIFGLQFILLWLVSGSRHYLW
Sequence of Calcium, type N ion channel (Q02294 whole entry): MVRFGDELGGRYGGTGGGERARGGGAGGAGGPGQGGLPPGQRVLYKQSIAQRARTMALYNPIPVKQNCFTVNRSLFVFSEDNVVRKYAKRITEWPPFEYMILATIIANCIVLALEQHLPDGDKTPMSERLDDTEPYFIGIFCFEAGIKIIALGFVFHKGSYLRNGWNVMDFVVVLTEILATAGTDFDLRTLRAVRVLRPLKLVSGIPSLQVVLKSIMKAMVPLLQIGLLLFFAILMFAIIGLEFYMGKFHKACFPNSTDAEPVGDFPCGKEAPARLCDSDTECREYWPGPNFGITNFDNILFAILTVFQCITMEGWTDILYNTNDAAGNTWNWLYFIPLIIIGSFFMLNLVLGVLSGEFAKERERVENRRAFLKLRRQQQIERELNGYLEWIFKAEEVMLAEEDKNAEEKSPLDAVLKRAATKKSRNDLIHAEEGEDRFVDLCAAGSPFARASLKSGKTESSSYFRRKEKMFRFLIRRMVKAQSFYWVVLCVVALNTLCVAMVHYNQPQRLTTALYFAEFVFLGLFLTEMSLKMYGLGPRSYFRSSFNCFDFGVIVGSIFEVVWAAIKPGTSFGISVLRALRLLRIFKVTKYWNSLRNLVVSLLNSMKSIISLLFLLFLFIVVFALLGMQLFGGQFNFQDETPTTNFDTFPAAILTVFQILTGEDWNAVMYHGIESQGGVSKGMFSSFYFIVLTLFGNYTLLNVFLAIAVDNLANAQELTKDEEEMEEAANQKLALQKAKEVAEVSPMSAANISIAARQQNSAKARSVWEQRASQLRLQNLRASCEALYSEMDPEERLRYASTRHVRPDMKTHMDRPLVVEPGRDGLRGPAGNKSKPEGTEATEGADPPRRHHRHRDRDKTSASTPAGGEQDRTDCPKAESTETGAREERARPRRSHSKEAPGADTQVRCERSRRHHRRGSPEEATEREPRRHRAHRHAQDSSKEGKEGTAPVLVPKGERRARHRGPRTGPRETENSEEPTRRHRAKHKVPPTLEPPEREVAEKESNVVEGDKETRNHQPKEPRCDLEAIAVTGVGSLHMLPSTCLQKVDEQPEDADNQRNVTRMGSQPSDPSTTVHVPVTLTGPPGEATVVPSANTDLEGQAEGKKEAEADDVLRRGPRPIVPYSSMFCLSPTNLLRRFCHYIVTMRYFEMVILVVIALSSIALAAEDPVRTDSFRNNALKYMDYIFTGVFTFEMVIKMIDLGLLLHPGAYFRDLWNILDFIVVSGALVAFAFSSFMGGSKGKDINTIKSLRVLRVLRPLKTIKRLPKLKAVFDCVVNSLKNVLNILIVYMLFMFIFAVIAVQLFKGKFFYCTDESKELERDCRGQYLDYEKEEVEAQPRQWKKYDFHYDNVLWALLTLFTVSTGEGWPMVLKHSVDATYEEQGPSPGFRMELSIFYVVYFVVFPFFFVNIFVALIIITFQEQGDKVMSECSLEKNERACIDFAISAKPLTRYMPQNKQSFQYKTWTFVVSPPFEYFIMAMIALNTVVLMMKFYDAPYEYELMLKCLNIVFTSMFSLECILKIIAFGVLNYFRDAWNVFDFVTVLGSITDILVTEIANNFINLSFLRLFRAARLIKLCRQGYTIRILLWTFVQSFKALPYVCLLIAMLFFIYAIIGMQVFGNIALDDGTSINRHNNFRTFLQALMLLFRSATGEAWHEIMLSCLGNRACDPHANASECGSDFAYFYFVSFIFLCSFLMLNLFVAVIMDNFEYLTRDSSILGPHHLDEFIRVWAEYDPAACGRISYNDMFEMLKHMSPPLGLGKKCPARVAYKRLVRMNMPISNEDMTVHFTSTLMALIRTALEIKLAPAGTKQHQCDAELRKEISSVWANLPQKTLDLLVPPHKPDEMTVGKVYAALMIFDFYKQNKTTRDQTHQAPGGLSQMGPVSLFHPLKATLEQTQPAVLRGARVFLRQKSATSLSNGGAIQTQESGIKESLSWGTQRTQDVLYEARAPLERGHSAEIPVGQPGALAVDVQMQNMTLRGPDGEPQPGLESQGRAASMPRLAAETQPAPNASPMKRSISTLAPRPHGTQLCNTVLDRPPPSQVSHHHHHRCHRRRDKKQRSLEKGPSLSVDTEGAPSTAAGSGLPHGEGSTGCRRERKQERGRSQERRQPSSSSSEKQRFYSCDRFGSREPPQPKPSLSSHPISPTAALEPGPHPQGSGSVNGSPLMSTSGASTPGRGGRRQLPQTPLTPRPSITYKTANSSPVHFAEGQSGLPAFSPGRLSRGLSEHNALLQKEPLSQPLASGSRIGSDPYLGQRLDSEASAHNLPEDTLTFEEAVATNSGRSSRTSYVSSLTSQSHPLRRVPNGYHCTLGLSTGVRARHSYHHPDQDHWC
Sequence of Calcium, type N ion channel (P54290 25-944, further chain): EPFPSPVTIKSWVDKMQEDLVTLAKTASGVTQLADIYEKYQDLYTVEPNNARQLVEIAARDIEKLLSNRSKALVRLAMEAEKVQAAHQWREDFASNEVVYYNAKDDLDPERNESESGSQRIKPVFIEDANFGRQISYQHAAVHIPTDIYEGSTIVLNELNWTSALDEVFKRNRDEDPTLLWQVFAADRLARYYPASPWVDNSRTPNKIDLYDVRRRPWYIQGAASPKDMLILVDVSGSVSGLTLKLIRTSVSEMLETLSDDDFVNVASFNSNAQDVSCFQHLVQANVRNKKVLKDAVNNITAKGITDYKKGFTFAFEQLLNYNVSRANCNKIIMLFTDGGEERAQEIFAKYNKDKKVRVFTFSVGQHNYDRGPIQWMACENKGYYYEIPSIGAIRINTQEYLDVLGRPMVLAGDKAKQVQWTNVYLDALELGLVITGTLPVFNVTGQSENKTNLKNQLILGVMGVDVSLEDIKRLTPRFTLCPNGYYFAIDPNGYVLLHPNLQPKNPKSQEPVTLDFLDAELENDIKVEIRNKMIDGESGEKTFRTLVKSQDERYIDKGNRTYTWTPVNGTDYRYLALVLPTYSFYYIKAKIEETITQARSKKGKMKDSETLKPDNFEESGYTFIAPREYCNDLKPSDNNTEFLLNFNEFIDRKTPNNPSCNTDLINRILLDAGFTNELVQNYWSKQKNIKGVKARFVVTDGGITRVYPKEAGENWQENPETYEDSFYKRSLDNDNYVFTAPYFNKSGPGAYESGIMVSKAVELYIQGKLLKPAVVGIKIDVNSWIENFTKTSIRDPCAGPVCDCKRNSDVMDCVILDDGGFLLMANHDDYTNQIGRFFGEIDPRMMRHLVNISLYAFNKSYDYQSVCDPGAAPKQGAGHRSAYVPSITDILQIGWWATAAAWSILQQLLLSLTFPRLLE

Turning to `O=C(O)C(=O)O.c1ccc(CCN2CCCCC2)cc1` [AC927, N-phenethylpiperidine oxalate], the Ki in data set [1], in data set [5], in data set [6], in data set [7], in data set [8] and in data set [10] was over 10 µM in each case. For the same compound, in data set [2], the “Methamphetamine-induced striatal dopamine depletion, AC927 10 mg/kg” value is “significantly attenuated”. For the same compound, the “Core body temperature, AC927 alone” value in [3] is “did not significantly change core body temperature”. The “Apoptosis in tumor cells” value in data set [4] was “attenuate apoptosis in tumor cells”. Also, in data set [9], the “Acute locomotor stimulant effects of cocaine” value was “significantly attenuate the acute locomotor stimulant effects of cocaine”. Besides, the “Locomotor activity, dose response of AC927 alone” value in [11] (AC927 0–20 mg/kg, activity quantified for 30 min, F(2,23)=7.45, P < 0.005) is reported as “dose dependently decreased locomotor activity”. Further, the “Locomotor activity vs. saline control” value in data set [11] (AC927 alone 10 mg/kg, q=1.09, n.s.) is reported as “did not differ significantly from the saline control”; in [11] (AC927 alone 20 mg/kg, q=3.80, P < 0.01) it was “differed significantly from the saline control”. Besides, the “DAT immunoreactivity in striatum, AC927 alone” value in data set [12] (AC927 10 mg/kg, i.p. + saline, q=3.56, n.s.) is listed as “no significant effects on DAT expression”. Moreover, the “Methamphetamine-induced cerebellar dopamine depletion, AC927 10 mg/kg” value in data set [13] is reported as “significantly attenuated”.
Regarding `CN[C@@H](C)Cc1ccccc1` [Methamphetamine, Methamphetamine hydrochloride, reference compound], the “Cytotoxicity (cell morphology score), methamphetamine” value in data set [14] is reported as “concentration dependent increase in neurotoxicity”. In addition, the “Locomotor activity, dose response of methamphetamine” value in [11] (methamphetamine 0–1 mg/kg, activity quantified for 30 min, F(3,34)=5.93, P < 0.005) was “progressive increase in locomotor activity”. Further, the “Locomotor activity vs. saline control” value in data set [11] (methamphetamine 1 mg/kg, Dunnett q=3.61, P < 0.01) is “differed significantly from the saline control”. In addition, in data set [12] (methamphetamine 5 mg/kg, i.p., one week later, q=14.26, P < 0.001), the “DAT immunoreactivity in striatum, methamphetamine” value is “significant reduction in DAT immunoreactivity”.
